Sampled rows, rich in hits. Any-hit rate of the full collection: about 4.6%.
TAAR1 antag = human TAAR1 antagonism; Q96RJ0; CHO RD-HGA16 TAAR1, Fluo-8 calcium fluorescence, antagonist; inhibition, % at 3 µM; hit rate 1.5% among 360,000;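 active = inhibition above a per-plate cutoff, the mean inhibition of test compounds on that plate plus 3 SD, cut at about 49% in these data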
Target sequence (Q96RJ0 whole entry, looked up): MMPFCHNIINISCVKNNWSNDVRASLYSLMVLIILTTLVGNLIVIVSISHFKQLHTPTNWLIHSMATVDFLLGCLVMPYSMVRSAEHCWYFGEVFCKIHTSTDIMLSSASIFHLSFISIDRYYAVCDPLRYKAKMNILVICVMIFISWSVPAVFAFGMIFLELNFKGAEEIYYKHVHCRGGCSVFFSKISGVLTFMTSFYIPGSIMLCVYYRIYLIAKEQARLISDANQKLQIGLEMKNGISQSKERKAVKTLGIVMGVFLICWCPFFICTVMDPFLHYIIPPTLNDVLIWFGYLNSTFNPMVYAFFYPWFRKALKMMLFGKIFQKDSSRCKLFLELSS
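System: CHO RD-HGA16 cells bearing hTAAR1. Reagent: EC80 β-phenethylamine stimulus. Schedule: seeding 17-24 h prior, 75-min 37 °C, 30-min RT dye loading. Signal: Fluo-8 intracellular calcium dye fluorescence, real-time kinetic reads. Read-out: % inhibition from peak post-agonist over basal fluorescence ratio. Benchmarks: vehicle wells and EC80 agonist wells. Replicates: n of 1.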
GPR7 antagonist = blocks human GPR7 receptor signaling. P48145. GPR7-expressing cells, fluorescence antagonist assay. inhibition, % at 4.4 µM. hit rate 1.1% among 290,000; in the data active = inhibition above about 16%, passing the limit was not always enough;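 also: cells stimulated with the agonist NPW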
Target sequence (P48145 whole entry, looked up): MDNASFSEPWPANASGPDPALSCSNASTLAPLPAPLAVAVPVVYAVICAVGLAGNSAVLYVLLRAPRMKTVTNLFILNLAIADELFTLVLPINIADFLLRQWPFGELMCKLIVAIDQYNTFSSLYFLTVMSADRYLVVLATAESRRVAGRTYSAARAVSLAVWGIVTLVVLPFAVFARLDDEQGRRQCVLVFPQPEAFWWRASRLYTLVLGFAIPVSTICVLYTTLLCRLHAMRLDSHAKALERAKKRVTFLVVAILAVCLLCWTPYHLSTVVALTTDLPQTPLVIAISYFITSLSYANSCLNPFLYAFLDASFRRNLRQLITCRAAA
OX1R antag-1 = OX1R (human) antagonism; O43613; OX1R-expressing cells, FRET antagonist read-out; inhibition, % at 6.6 µM; hit rate 1.8% among 330,000; in the data active = inhibition mostly above about 38%, no sharp cut-off; inactive = mostly below about 40%
TAAR1 ag = human TAAR1 agonism. Q96RJ0. CHO RD-HGA16 TAAR1, Fluo-8 calcium fluorescence; vehicle wells 0%, saturating PEA agonist 100%. activation, % at 3 µM. hit rate 0.99% among 360,000;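 active = activation above the mean activation of all test compounds in the run plus 3 SD, cut at about 38% in these data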
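Assay system: CHO-derived RD-HGA16 cells with stable Gα16 and human TAAR1; timing: 17-24 h seeding, 75 min 37 °C dye, 30 min RT; read-out: % activation from peak over basal fluorescence ratio, DMSO-to-PEA scaled; measured by: kinetic Fluo-8 calcium fluorescence; benchmarks: low control DMSO, high control PEA (EC100); doses: 3 µM single concentration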
CHO parental Ca = counter-screen for OX1R antagonists: effect in parental CHO cells; parental CHO-K1, ATP-induced calcium, Fluo-8 fluorescence; inhibition, % at 5.6 µM; hit rate 0.63% among 330,000; AID 463079;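 active = inhibition above that plate's mean sample inhibition plus 3 SD, cut at about 26% in these data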
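Material: parental CHO cells / Compound: single nominal dose of 5.6 µM per compound / Signal: Fluo-8 fluorescence / Replicates: singlicate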
OX1R antag-2 = human HCRTR1 antagonism; CHO/OX1R cells, Fluo-8 calcium fluorescence, orexin A; inhibition, % at 5 µM; hit rate 0.43% among 330,000; AID 434989;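 active = inhibition above its plate's threshold, mean inhibition of all tested compounds on the plate plus 3 SD, cut at about 37% in these data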
OX1R Ca confirm = OX1R (human) antagonism, confirmed; shares compounds with OX1R antag-2; CHO/OX1R cells, orexin A calcium Fluo-8 fluorescence; inhibition, % at 5 µM; hit rate 38% among 1,100; AID 492963; in the data active = inhibition above about 29%
CHO Ca triplic = counter-screen: parental CHO calcium response change, triplicate; shares compounds with OX1R antag-2; parental CHO-K1, ATP-induced calcium, Fluo-8 fluorescence; inhibition, % at 5.6 µM; hit rate 9.3% among 1,100;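 active = inhibition above a per-plate limit, the mean inhibition of that plate's test compounds plus 3 SD, cut at about 25% in these data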
OX1R HTRF confirm = confirmation of human orexin 1 receptor antagonists, HTRF format. inhibition, % at 6.6 µM. OX1R-expressing cells, HTRF antagonist assay. AID 492964. shares compounds with OX1R antag-1. hit rate 49% among 1,800; in the data active = inhibition above about 55%;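 also: CHO cells expressing OX1R stimulated with orexin A at about EC80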
CHO-K1 HTRF = counter-screen: parental CHO-K1 HTRF response; shares compounds with OX1R antag-1; parental CHO-K1 cells, HTRF counterscreen; inhibition, % at 6.6 µM; hit rate 48% among 1,800; in the data active = inhibition above about 17%
nonsel antag count = nonselective antagonism, TAAR1 counter-screen | inhibition, % at 3 µM | shares compounds with TAAR1 antag | hit rate 77% among 2,400 | counterscreen cell line, calcium fluorescence, antagonist mode; in the data active = inhibition above about 22%;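 also: CHO-Ga16 host cells stimulated with ATP at an EC80 level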
TAAR1 ant conf = human TAAR1 antagonism, confirmed. shares compounds with TAAR1 antag. TAAR1-expressing cells, fluorescence antagonist read-out. inhibition, % at 3 µM. hit rate 40% among 2,400; in the data active = inhibition above about 49%;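 also: CHO-Ga16 host cells challenged with agonist PEA near its EC80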
Ga16 ag counter-1 = nonselective Ga16 agonist in TAAR1 antagonist counter-screen; AID 651953; hit rate 18% among 2,400; activation, % at 3 µM; shares compounds with TAAR1 antag; Ga16-expressing cells, calcium fluorescence, agonist counterscreen; in the data active = activation above about 12%
TAAR1 ag counter = TAAR1 agonism, antagonist counter-screen. shares compounds with TAAR1 antag. hTAAR1 cell line, fluorescence activation, agonist mode. activation, % at 3 µM. hit rate 2% among 2,400. AID 651955; in the data active = activation above about 37%;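 also: CHO cells stably expressing TAAR1 with calcium dye readout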
TAAR1 ag confirm = human TAAR1 agonism, confirmed | shares compounds with TAAR1 ag | CHO RD-HGA16 TAAR1, Fluo-8 calcium fluorescence; scaled: DMSO 0%, maximal phenethylamine 100% | activation, % at 3 µM | hit rate 82% among 2,400;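 active = activation above a cutoff set at the run's mean compound activation plus 3 SD, cut at about 39% in these data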
Ga16 ag counter-2 = nonselective agonism, TAAR1 counter-screen; hit rate 50% among 2,400; shares compounds with TAAR1 ag; activation, % at 3 µM; CHO-Ga16 parental, Fluo-8 calcium fluorescence; normalized to maximal ATP response, DMSO zero;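 active = activation above the run cutoff, the mean activation over all tested wells plus 3 SD, cut at about 12% in these data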
TAAR1 desensitize = TAAR1 response desensitization, agonist counter-screen | hit rate 46% among 2,400 | shares compounds with TAAR1 ag | CHO RD-HGA16 hTAAR1, Fluo-8 calcium, beta-PEA response inhibition | AID 651951 | inhibition, % at 3 µM;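 active = inhibition above the run cutoff, the mean inhibition of all test compounds plus 3 SD, cut at about 49% in these data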;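 also: beta-PEA stimulus applied at its EC80; loss of beta-PEA calcium signal after compound pretreatment read as receptor desensitization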
Ga16 nonsel ant = nonselective Ga16 antagonism, counter-screen; AID 651952; hit rate 39% among 2,400; inhibition, % at 3 µM; shares compounds with TAAR1 ag; CHO-Ga16 ATP-induced calcium, Fluo-8 fluorescence;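 active = inhibition above the plate's mean compound inhibition plus 3 SD, computed per plate, cut at about 22% in these data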
Large screens that a line does not name were inactive (follow-up assays come after a bar, where shown).

O=S(=O)(c1ccc2c(c1)OCCO2)N1CCN(Cc2ccccc2)CC1	none | OX1R Ca confirm inactive | CHO Ca triplic inactive
N#Cc1ccc2c(=O)n(-c3ccccc3)sc2c1	none (no result: GPR7 antagonist, OX1R antag-1, CHO parental Ca, OX1R antag-2)
O=C(OCC#CCSc1nnc(-c2cccc3ccccc23)o1)c1cccc2[nH]ccc12	TAAR1 antag 51, OX1R antag-1 67, OX1R antag-2 68 (no result: GPR7 antagonist) | OX1R Ca confirm 30 | CHO Ca triplic inactive | OX1R HTRF confirm 88 | CHO-K1 HTRF inactive | nonsel antag count inactive | TAAR1 ant conf inactive | Ga16 ag counter-1 inactive | TAAR1 ag counter inactive
CC(=C1C(=O)c2ccccc2C1=O)N1CCc2ccccc2C1	none (no result: TAAR1 antag, TAAR1 ag) | Ga16 ag counter-2 inactive | Ga16 nonsel ant inactive
C=CCn1c(CCCOc2ccc(Cl)cc2Cl)nnc1SCC(=O)Nc1nccs1	TAAR1 antag 49 | OX1R Ca confirm inactive | CHO Ca triplic inactive | nonsel antag count 32 | TAAR1 ant conf inactive | Ga16 ag counter-1 inactive | TAAR1 ag counter inactive
O=C(NC1CCCCC1)c1cc(-c2ccc(F)cc2)on1	none
COc1ccc(C(=O)NNC(=S)NC(=O)c2cccs2)cc1	TAAR1 ag 103 | OX1R Ca confirm inactive | CHO Ca triplic inactive | TAAR1 ag confirm 67 | Ga16 ag counter-2 40 | TAAR1 desensitize inactive | Ga16 nonsel ant 26
CN(C)Cc1cn(CC[C@@H]2CC[C@@H](NC(=O)Nc3ccccc3F)[C@@H](CO)O2)nn1	none (no result: GPR7 antagonist, OX1R antag-1, CHO parental Ca, OX1R antag-2)
COc1cccc(C(=O)Nc2cccc(-c3nnc(-c4ccccc4)o3)c2)c1	TAAR1 antag 74 (no result: GPR7 antagonist) | OX1R Ca confirm inactive | CHO Ca triplic inactive | nonsel antag count 23 | TAAR1 ant conf 56 | Ga16 ag counter-1 inactive | TAAR1 ag counter inactive
CN(C)c1cc(Nc2cccc(O)c2)c([N+](=O)[O-])c2nonc12	none
O=C(Nc1ccccc1)[C@@H]1CC=C[C@@H]2CCN(Cc3ccc(Cl)c(Cl)c3)C(=O)[C@@H]21	OX1R antag-1 85, TAAR1 ag 57, OX1R antag-2 66 (no result: GPR7 antagonist) | OX1R Ca confirm 56 | CHO Ca triplic inactive | OX1R HTRF confirm 92 | CHO-K1 HTRF inactive | TAAR1 ag confirm 51 | Ga16 ag counter-2 12 | TAAR1 desensitize inactive | Ga16 nonsel ant inactive
O=C(O)CN(Cc1ccccc1)S(=O)(=O)c1ccc2c(c1)OCCO2	none | OX1R Ca confirm inactive | CHO Ca triplic inactive
COc1ccc(C(=O)NC(=S)NNC(=O)c2cccc(C)c2)cc1	TAAR1 antag 104, TAAR1 ag 170 (no result: GPR7 antagonist) | OX1R Ca confirm 31 | CHO Ca triplic inactive | TAAR1 ag confirm 148 | Ga16 ag counter-2 122 | TAAR1 desensitize 106 | Ga16 nonsel ant 74
N#CCC(=O)Nc1ccc(C(=O)Nc2ccc3c(c2)OCO3)cc1	OX1R antag-1 67, OX1R antag-2 67 (no result: GPR7 antagonist) | OX1R Ca confirm inactive | CHO Ca triplic inactive | OX1R HTRF confirm inactive | CHO-K1 HTRF inactive
O=C(Nc1nnc(-c2ccc(Cl)cc2)o1)c1nc2ccccc2s1	TAAR1 ag 92 | OX1R Ca confirm inactive | CHO Ca triplic inactive | TAAR1 ag confirm 85 | Ga16 ag counter-2 71 | TAAR1 desensitize 50 | Ga16 nonsel ant 54
Cc1onc(C(=O)Nc2cccc(C(F)(F)F)c2)c1[N+](=O)[O-]	none
CCCc1nnc(NC(=O)Cn2c(=O)oc3cc(Br)ccc32)s1	TAAR1 antag 63, TAAR1 ag 121 | OX1R Ca confirm inactive | CHO Ca triplic inactive | TAAR1 ag confirm 106 | Ga16 ag counter-2 73 | TAAR1 desensitize 75 | Ga16 nonsel ant 45
O=C(NCc1cccc(CNC(=O)c2ccco2)c1)c1ccco1	none
O=C(COc1ccccc1[N+](=O)[O-])Nc1ccc(N2CCN(C(=O)c3cccs3)CC2)cc1	TAAR1 antag 92 | OX1R Ca confirm 62 | CHO Ca triplic 36 | nonsel antag count 50 | TAAR1 ant conf 71 | Ga16 ag counter-1 22 | TAAR1 ag counter inactive
C[C@H](CCC(=O)O)[C@H]1CC[C@H]2[C@@H]3CC[C@@H]4C[C@H](O)CC[C@]4(C)[C@H]3C[C@H](O)[C@]12C	none (no result: GPR7 antagonist)
COc1ccc(-c2nc3c(c(SCC(=O)N4CCOCC4)n2)Cc2c(CO)cnc(C)c2O3)cc1	none
Cc1ccc(C)c(Cn2nnc(C(=O)Nc3ccc4c(c3)OCCO4)c2N)c1	TAAR1 antag 67, TAAR1 ag 102 (no result: GPR7 antagonist) | OX1R Ca confirm 36 | CHO Ca triplic inactive | TAAR1 ag confirm 105 | Ga16 ag counter-2 55 | TAAR1 desensitize 63 | Ga16 nonsel ant 30
O=[N+]([O-])c1ccc(Cl)cc1CNc1ccc(F)c(F)c1	none | OX1R Ca confirm inactive | CHO Ca triplic inactive
CCOc1ccc(NS(=O)(=O)c2ccc(NC(=S)NC(=O)CC(C)C)cc2)cc1	TAAR1 antag 61, TAAR1 ag 72 | OX1R Ca confirm inactive | CHO Ca triplic inactive | TAAR1 ag confirm 70 | Ga16 ag counter-2 31 | TAAR1 desensitize 68 | Ga16 nonsel ant 39

Screening data deposited in PubChem by The Scripps Research Institute Molecular Screening Center.
